Measurements published in ChEMBL document CHEMBL4627381, “Licochalcone A Selectively Resensitizes ABCG2-Overexpressing Multidrug-Resistant Cancer Cells to Chemotherapeutic Drugs” (J Nat Prod, 2020).

Assays:
HEK293 = test: Effect on Colchicine-induced cytotoxicity against HEK293 cells assessed as fold change in colchicine IC50 at 1 uM after 72 hrs by CCK8 assay relative to colchicine IC50; type: cell-based; conditions: human, hek293, 72 h
In short: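 Reversal assay in parental pcDNA-HEK293 and transfected HEK293 lines (ABCB1 for colchicine, ABCC1 for etoposide, ABCG2 for mitoxantrone/topotecan). Substrate drug series was given with or without nontoxic modulator (0.5, 1.0, 2.0 or 3.0 μM) for 72 h, with a CCK-8 read-out. Fold-reversal is substrate IC50 without modulator divided by IC50 with modulator. Three independent experiments.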

[1] = target: ATP-dependent translocase ABCB1 (Homo sapiens, UniProt P08183); test: Reversal of human ABCB1-mediated multidrug resistance in HEK293/MDR19 cells assessed as fold change in colchicine IC50 at 1 uM after 72 hrs by CCK8 relative to colchicine IC50; type: cell-based
Chain of ATP-dependent translocase ABCB1 (P08183 whole entry): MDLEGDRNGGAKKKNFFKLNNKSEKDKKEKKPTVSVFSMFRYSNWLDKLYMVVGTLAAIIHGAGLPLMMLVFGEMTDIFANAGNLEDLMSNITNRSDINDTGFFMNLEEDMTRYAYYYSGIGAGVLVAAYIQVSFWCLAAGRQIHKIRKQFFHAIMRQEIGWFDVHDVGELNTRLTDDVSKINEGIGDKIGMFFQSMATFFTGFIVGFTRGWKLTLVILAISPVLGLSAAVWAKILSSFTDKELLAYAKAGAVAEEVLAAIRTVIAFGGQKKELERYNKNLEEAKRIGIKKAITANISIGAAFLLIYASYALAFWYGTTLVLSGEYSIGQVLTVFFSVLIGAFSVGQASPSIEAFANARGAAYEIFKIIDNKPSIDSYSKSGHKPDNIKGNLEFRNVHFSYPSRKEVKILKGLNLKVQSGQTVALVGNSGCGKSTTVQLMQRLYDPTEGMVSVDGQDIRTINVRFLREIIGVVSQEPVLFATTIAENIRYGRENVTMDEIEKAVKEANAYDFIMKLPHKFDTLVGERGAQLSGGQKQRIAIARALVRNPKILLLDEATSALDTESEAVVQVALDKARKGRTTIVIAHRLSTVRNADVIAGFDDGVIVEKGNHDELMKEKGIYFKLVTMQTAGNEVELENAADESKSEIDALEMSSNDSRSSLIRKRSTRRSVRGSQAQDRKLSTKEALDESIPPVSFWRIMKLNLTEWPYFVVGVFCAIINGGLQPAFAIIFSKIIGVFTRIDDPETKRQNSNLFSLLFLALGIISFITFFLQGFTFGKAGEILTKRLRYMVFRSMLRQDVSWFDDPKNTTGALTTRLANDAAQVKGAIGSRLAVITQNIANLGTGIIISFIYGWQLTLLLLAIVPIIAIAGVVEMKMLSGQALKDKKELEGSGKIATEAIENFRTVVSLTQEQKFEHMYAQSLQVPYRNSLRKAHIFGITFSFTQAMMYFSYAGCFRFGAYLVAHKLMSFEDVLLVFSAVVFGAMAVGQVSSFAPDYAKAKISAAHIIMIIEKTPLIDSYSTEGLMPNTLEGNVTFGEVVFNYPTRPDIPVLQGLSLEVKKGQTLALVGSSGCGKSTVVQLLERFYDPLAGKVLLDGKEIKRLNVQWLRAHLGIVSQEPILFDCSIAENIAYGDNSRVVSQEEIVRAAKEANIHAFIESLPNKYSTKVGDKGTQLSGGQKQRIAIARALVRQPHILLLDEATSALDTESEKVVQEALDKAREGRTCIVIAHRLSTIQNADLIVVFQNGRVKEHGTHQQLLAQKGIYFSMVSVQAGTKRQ
In short: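 Cells were seeded at 5000/well for 24 h, then given colchicine, etoposide, mitoxantrone or topotecan ± non-toxic modulator (0.5–3.0 μM) for 72 h, with DMSO up to 0.5%. IC50 came from fitted curves (mean ± SD, three experiments). Fold-reversal = IC50 without modulator ÷ IC50 with modulator.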

S1 [2] = test: Induction of apoptosis in human S1 cells assessed as necrotic cells at 5 uM incubated for 48 hrs by annexin V/propidium iodide staining based flow cytometry (reference value: 0.2%); type: functional
S1 [3] = test: Induction of apoptosis in human S1 cells assessed as viable cells at 5 uM incubated for 48 hrs by annexin V/propidium iodide staining based flow cytometry (reference value: 94.1%); type: functional; conditions: S1, 48 h, read-out: Activity
S1 [4] = test: Induction of apoptosis in human S1 cells assessed as late apoptotic cells at 5 uM incubated for 48 hrs by annexin V/propidium iodide staining based flow cytometry (reference value: 3.6%); type: functional
In short: (§1)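 S1 cells were exposed for 48 h to DMSO, 10 μM compound, 5 μM topotecan, or 5 μM topotecan plus 10 μM compound. They were then stained with 1.25 μg/mL annexin V–FITC and 0.1 mg/mL PI for 15 min at room temperature. 10000 cells per sample were analysed by flow cytometry; three independent experiments.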

S1 [5] = test: Induction of apoptosis in human S1 cells assessed as early apoptotic cells at 5 uM incubated for 48 hrs by annexin V/propidium iodide staining based flow cytometry (reference value: 2%); type: functional; in short: as §1

Row | fold change (FC) [1] | SMILES | fold change (FC) (HEK293) | Activity (S1 [2]) | viability at 5 µM (S1 [3]) | Activity (S1 [4]) | Activity (S1 [5])
1 | 12.5 | COc1cc2c(cc1OC)CN(CCc1ccc(NC(=O)c3cc(OC)c(OC)cc3NC(=O)c3cnc4ccccc4c3)cc1)CC2 | 1.1 |  |  |  | 
2 |  | CC[C@@]1(O)C(=O)OCc2c1cc1n(c2=O)Cc2cc3c(CN(C)C)c(O)ccc3nc2-1 [TOPOTECAN] |  | 3.5% | 42.7% | 22.7% | 31.2%
